Reference: ChEMBL document CHEMBL2429813, “Phomapyrrolidones A-C, antitubercular alkaloids from the endophytic fungus Phoma sp. NRRL 46751” (J Nat Prod, 2013)
In brackets after ≈: the same amount, converted by molar mass. Activity calls are given as the source filed them. The rule behind the calls is not given here.

Assays:
[1] = tested on: Mycobacterium tuberculosis; experiment: Antitubecular activity against Mycobacterium tuberculosis […] assessed as growth inhibition after 4 days by microplate Alamar blue assay; assay type: functional; conditions: 96 h
Method in brief: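 Replicating M. tuberculosis […] cultures in microplate alamar blue (resazurin) format. MIC was read out and reported in μg/mL, with μM in parentheses. Rifampin and isonicotinylhydrazine served as positive controls.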

[2] = tested on: Mycobacterium tuberculosis; experiment: Antitubecular activity against Mycobacterium tuberculosis […] assessed as growth inhibition by low oxygen recovery assay; assay type: functional
Method in brief: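 Non-replicating M. tuberculosis […] under low-oxygen conditions, with growth assessed on recovery (LORA). Endpoint was MIC, in μg/mL with μM in parentheses. Rifampin and isonicotinylhydrazine were the positive controls.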

[3] = tested on: PC-3M; experiment: Cytotoxicity against human PC3M cells at 5 uM after 72 hrs by Alamar blue assay; assay type: functional, cell-based
Method in brief: (§1)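 The human cancer cell panel was assayed by resazurin (alamarBlue) read-out, with 5.0 μM as the highest concentration tested and doxorubicin as the positive control. The procedure follows an earlier report.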

[4] = tested on: MCF7; experiment: Cytotoxicity against human MCF7 cells at 5 uM after 72 hrs by Alamar blue assay; assay type: functional, cell-based; method in brief: as §1
[5] = tested on: Vero; experiment: Cytotoxicity against African green monkey Vero cells after 72 hrs by MTS-PMS assay; assay type: cell-based; conditions: Chlorocebus sabaeus
Method in brief: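 Vero cells were assayed by MTS-PMS colorimetric read-out, with rifampin as the positive control. The procedure follows an earlier report. Values are given as IC50.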

[6] = tested on: SF-268; experiment: Cytotoxicity against human SF268 cells at 5 uM after 72 hrs by Alamar blue assay; assay type: functional, cell-based; method in brief: as §1
[7] = tested on: MDA-MB-231; experiment: Cytotoxicity against human MDA-MB-231 cells at 5 uM after 72 hrs by Alamar blue assay; assay type: functional, cell-based; method in brief: as §1
[8] = tested on: NCI-H460; experiment: Cytotoxicity against human NCI-H460 cells at 5 uM after 72 hrs by Alamar blue assay; assay type: functional, cell-based; method in brief: as §1

| Structure (SMILES) | MIC [1] | MIC [2] | Activity [3] | Activity [4] | IC50 [5] | Activity [6] | Activity [7] | Activity [8] |
| --- | --- | --- | --- | --- | --- | --- | --- | --- |
| NNC(=O)c1ccncc1 [ISONIAZID] | 0.03 µg/mL (≈ 0.219 µM) | > 17.5 µg/mL |  |  |  |  |  |  |
| CC1=C[C@@]2(C)C(=C(C)[C@H]3[C@H]4C[C@@H](C)C[C@@H](C)[C@@H]4[C@@H]4Oc5ccc(cc5)C[C@@H]5C(=O)NC(=O)[C@H]5C(=O)[C@H]2[C@H]43)[C@H]1C | 20.1 µg/mL (≈ 38.1 µM) | 41.1 µg/mL (≈ 77.9 µM) | inactive | inactive | 33.6 µM | inactive | inactive | inactive |
| CC1=C[C@@]2(C)C(=C(C)[C@H]3[C@H]4C[C@@H](C)C[C@@H](C)[C@@H]4[C@@H]4Oc5ccc(cc5)C[C@H]5C(=O)NC(=O)[C@@H]5C(=O)[C@H]2[C@H]43)[C@H]1C | 5.9 µg/mL (≈ 11.2 µM) | 15.4 µg/mL (≈ 29.2 µM) | inactive | inactive | 32.4 µM | inactive | inactive | inactive |
| CC1=C[C@@]2(C)C(=C(C)[C@H]3[C@H]4C[C@@H](C)C[C@@H](C)[C@@H]4[C@@H]4Oc5ccc(cc5)CC5(O)NC(=O)C6(O[C@H]56)C(=O)[C@H]2[C@H]43)[C@H]1C (some centres not stated) | 5.2 µg/mL (≈ 9.56 µM) | 13.4 µg/mL (≈ 24.6 µM) | inactive | inactive | 35.7 µM | inactive | inactive | inactive |
| CC1=C[C@@]2(C)C(=C(C)[C@H]3[C@H]4C[C@@H](C)C[C@@H](C)[C@@H]4[C@@H]4Oc5ccc(cc5)C[C@@H]5C(=O)N(C)C(=O)[C@H]5C(=O)[C@H]2[C@H]43)[C@H]1C | > 100 µg/mL | > 100 µg/mL | inactive | inactive | 145 µM | inactive | inactive | inactive |
| CO[C@H]1/C=C/O[C@@]2(C)Oc3c(C)c(O)c4c(O)c(c(/C=N/N5CCN(C)CC5)c(O)c4c3C2=O)NC(=O)/C(C)=C\C=C\[C@H](C)[C@H](O)[C@@H](C)[C@@H](O)[C@@H](C)[C@H](OC(C)=O)[C@@H]1C [RIFAMPIN] | 0.07 µg/mL (≈ 0.0851 µM) | 0.1 µg/mL (≈ 0.122 µM) |  |  | 132 µM |  |  |  |
